The text below walks through data of ChEMBL document CHEMBL2016555, “4-Methoxy-N-[2-(trifluoromethyl)biphenyl-4-ylcarbamoyl]nicotinamide: A Potent and Selective Agonist of S1P1” (ACS Med Chem Lett, 2011).

Molecules are shown by their SMILES. ≈ marks a conversion by molar mass, not a printed value.

The target of data set [1] is T1, Sphingosine 1-phosphate receptor 1 (Homo sapiens, UniProt P21453). Kind of data set: Agonist activity at human S1P1 expressed in U2OS cells coexpressing eGFP assessed as receptor internalization after 1 hr by microscopic analysis relative to 1-(4-(6-benzylbenzofuran-2-yl)-3-fluorobenzyl)azetidine-3-carboxylic acid. Format: functional, cell-based. An outline of the steps: (§1)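 Human S1P1–eGFP fusion protein expressed in U2OS cells; agonism read as receptor internalization; EC50 derived, efficacy expressed relative to 1-(4-(6-benzylbenzofuran-2-yl)-3-fluorobenzyl)azetidine-3-carboxylic acid at 1.0 μM.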
T1 sequence (P21453 whole entry, the tested form may be a part): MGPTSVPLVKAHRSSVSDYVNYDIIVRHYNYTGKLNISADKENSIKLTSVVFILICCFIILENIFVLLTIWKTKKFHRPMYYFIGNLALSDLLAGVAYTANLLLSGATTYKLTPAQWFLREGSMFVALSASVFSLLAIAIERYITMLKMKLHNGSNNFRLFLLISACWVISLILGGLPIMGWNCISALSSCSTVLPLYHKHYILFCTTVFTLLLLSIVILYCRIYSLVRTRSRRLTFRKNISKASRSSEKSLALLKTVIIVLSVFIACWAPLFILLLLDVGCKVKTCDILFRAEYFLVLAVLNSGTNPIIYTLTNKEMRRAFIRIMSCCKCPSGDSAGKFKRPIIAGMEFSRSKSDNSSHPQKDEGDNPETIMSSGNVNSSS

A short description of data set [2]: Solubility of the compound in simulated intestinal fluid. The format is physicochemical.
The target in data set [3] is T1, Sphingosine 1-phosphate receptor 1. The data set is described as follows: Agonist activity at human S1P1 expressed in U2OS cells coexpressing eGFP assessed as receptor internalization after 1 hr by microscopic analysis. The format is functional, cell-based. An outline of the steps: as §1
For a further data set, the system named is Rattus norvegicus. The data set is described as follows: Immunosuppressive activity in Lewis rat assessed as change in peripheral lymphocyte count at 1 mg/kg, po after 24 hrs relative to vehicle treated control. The format is functional. An outline of the steps:
(§2)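 Female Lewis rats (N = 5/group) given one oral dose of 1 mg/kg (20% captisol, 1% HPMC, 1% pluronic F68, pH 2.1 with MSA); blood lymphocyte count and total plasma compound measured at 24 h; POC vs vehicle, ANOVA/Dunnett's test.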

A short description of data set [4]: Solubility of the compound in 0.01 M aqueous HCl. The format is physicochemical.
Data set [5] in a line: Apparent permeability across pig LLC-PK1 cells. Format: ADME, cell-based, Sus scrofa. An outline of the steps: (§3)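 Permeability across porcine proximal tubule LLC-PK1 cell monolayers; apparent permeability (Papp) and efflux ratio determined.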
The nature of data set [6]: Solubility of the compound in phosphate buffer saline at pH 7.4. Format: physicochemical. The following applies: phosphate buffered saline.
Data set [7] can be described thus: Efflux ratio of apparent permeability across pig LLC-PK1 cells. The format is ADME, cell-based, Sus scrofa. In outline: as §3
For the next data set, the system named is Plasma. The data set is described as follows: (§4) Plasma concentration in Lewis rat at 1 mg/kg, po at 24 hrs. The format is ADME, organism-based. Further details: dose 1 mg/kg, route oral. The note with it: in vivo, 24 h, BLD = below limit of detection. In outline:
as §2

Data set [8] is described as follows: Intrinsic clearance in rat liver microsomes after 30 mins. Format: ADME, Microsome. The note with it: read-out: CLH. For orientation: Liver microsomes are a subcellular fraction often used to study metabolism.
Data set [9] addresses Sphingosine 1-phosphate receptor 3 (Homo sapiens, UniProt Q99500). The data set is described as follows: Agonist activity at human S1P3 expressed in CHO-K1 cells coexpressing Gq/i5 assessed as intracellular calcium release by fluorimetry. The format is functional, cell-based. In outline: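 CHO-K1 cells expressing the human S1P receptor subtype plus chimeric Gq/i5; Ca2+ mobilization measured; efficacy relative to S1P at 0.20 μM; compounds not reaching >10% of control activity reported as > highest concentration tested.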
Background: Calcium assays in cells follow changes in intracellular calcium, usually with a dye or a luminescent sensor.

The nature of data set [10]: as §4. The format is ADME, organism-based. Further details: dose 1 mg/kg, route oral. The note with it: Lewis, plasma. In outline: as §2

Chain of Sphingosine 1-phosphate receptor 3 (Q99500 whole entry): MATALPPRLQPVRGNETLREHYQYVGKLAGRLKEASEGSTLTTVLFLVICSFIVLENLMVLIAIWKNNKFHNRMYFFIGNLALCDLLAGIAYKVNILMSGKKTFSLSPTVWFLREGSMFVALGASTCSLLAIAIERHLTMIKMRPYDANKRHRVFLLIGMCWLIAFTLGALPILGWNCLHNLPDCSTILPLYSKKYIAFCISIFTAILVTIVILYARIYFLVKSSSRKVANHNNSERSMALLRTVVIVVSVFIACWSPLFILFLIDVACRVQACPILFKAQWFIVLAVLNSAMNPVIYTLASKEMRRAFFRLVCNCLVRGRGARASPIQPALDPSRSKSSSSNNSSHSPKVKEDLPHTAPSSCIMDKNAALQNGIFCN

Turning to `COc1ccccc1C(=O)NC(=O)Nc1ccc(C(C)C)c(C(F)(F)F)c1`, the Efficacy in [1] came to 110%. Further, the solubility in data set [2] is 6.9 µg/mL (≈ 18.1 µM); in [4], under 1 µg/mL; in data set [6], under 1 µg/mL. For the same molecule, the EC50 in data set [3] was 0.014 µM. In the data set on Rattus norvegicus, the Activity was -16%. Moreover, the apparent permeability coefficient (Papp) in data set [5] worked out at 2.1 ×10⁻⁶ cm/s. Moreover, the efflux ratio in [7] was determined as 1. The Cp entry with Plasma is on record as “BLD”. The microsomal CLint in [8] is under 14 µL/min/mg.

With `COc1ccccc1C(=O)NC(=S)Nc1ccc(N2CCCCC2)c(Cl)c1`, the Efficacy in [1] turned out to be 87%. Further, the solubility in [2] was 27 µg/mL (≈ 66.8 µM); in data set [4], under 1 µg/mL; in data set [6], under 1 µg/mL. The values for the EC50 in [3] and in data set [9] were 0.43 µM and over 25 µM, respectively. Moreover, the apparent permeability (Papp) in data set [5] is 1.8 ×10⁻⁶ cm/s. Moreover, in data set [7], the efflux ratio came out at 1. Moreover, the microsomal CLint in data set [8] came out at 29 µL/min/mg.

For the molecule `COc1ccccc1C(=O)NC(=O)Nc1ccc(OCC(F)(F)F)c(C(F)(F)F)c1`, in [1], the Efficacy is 83%. In addition, the solubility is 2.2 µg/mL (≈ 5.04 µM) in [2], under 1 µg/mL in data set [4] and under 1 µg/mL in data set [6]. In data set [3], the EC50 is 0.0068 µM. Also, the Activity in the data set with Rattus norvegicus is on record as 4%. Also, the apparent permeability (Papp) in data set [5] is under 1 ×10⁻⁶ cm/s. For the same molecule, the concentration at 24 h in data set [10] was 1 ng/mL. Moreover, the microsomal CLint in data set [8] was 25 µL/min/mg.

Turning to `COc1ccccc1C(=O)NC(=O)Nc1ccc(-c2ccccn2)c(C(F)(F)F)c1`, in data set [1], the Efficacy came out at 110%. For the same molecule, the values for the solubility in data set [2], in [4] and in data set [6] were 8.5 µg/mL (≈ 20.5 µM), 28 µg/mL (≈ 67.4 µM) and 19 µg/mL (≈ 45.7 µM), respectively. The EC50 in [3] came out at 0.013 µM. The Activity in the data set on Rattus norvegicus is -14%. The Papp in [5] stood at 7.4 ×10⁻⁶ cm/s. In addition, in data set [7], the efflux ratio stood at 1.1. For the same molecule, the concentration at 24 h in data set [10] is 13 ng/mL. Moreover, in data set [8], the microsomal CLint amounted to 15 µL/min/mg.

For the molecule `COc1ccccc1C(=O)NC(=O)Nc1ccc(-c2ccccc2)c(C(C)C)c1`, the Efficacy in data set [1] was determined as 120%. The solubility is 24 µg/mL (≈ 61.8 µM) in data set [2], under 1 µg/mL in data set [4] and under 1 µg/mL in data set [6]. In addition, the 50% effective concentration (EC50) in [3] was 0.0054 µM. Also, the Activity with Rattus norvegicus turned out to be 3%. Moreover, in [5], the apparent permeability (Papp) came out at 1.2 ×10⁻⁶ cm/s. In data set [7], the efflux ratio stood at 1. The molecule also had a concentration at 24 h in [10] of 7 ng/mL. The microsomal CLint in data set [8] was under 14 µL/min/mg.

Turning to `COc1ccccc1C(=O)NC(=O)Nc1ccc(-c2nccs2)c(C(F)(F)F)c1`, the Efficacy in [1] is 130%. Further, the values for the solubility in data set [2], in data set [4] and in data set [6] were 12 µg/mL (≈ 28.5 µM), 1.1 µg/mL (≈ 2.61 µM) and under 1 µg/mL, respectively. Also, the EC50 in data set [3] is 0.038 µM. Besides, the Activity with Rattus norvegicus is on record as -18%. The Papp in data set [5] came out at 12 ×10⁻⁶ cm/s. The efflux ratio in data set [7] amounted to 1.4. Besides, in [10], the concentration at 24 h amounted to 1 ng/mL. For the same molecule, the microsomal CLint in [8] came out at 33 µL/min/mg.

For the molecule `COc1ccccc1C(=O)NC(=O)Nc1ccc(N2CCCCC2)c(Cl)c1`, the Efficacy in [1] is 120%. The solubility was 8.5 µg/mL (≈ 21.9 µM) in data set [2], 3.6 µg/mL (≈ 9.28 µM) in data set [4] and under 1 µg/mL in [6]. The EC50 in data set [3] was found to be 0.23 µM. In [5], the apparent permeability (Papp) is under 1 ×10⁻⁶ cm/s. In addition, in [8], the microsomal CLint came out at 36 µL/min/mg.

Consider `COc1ccccc1C(=O)NC(=O)Nc1ccc(N2CCCCC2)c(C(F)(F)F)c1`, for which the Efficacy in [1] is 120%. Further, the solubility is 4.1 µg/mL (≈ 9.73 µM) in data set [2], 3 µg/mL (≈ 7.12 µM) in [4] and under 1 µg/mL in data set [6]. Also, in [3], the EC50 turned out to be 0.013 µM. Besides, in [5], the Papp is under 1 ×10⁻⁶ cm/s. Moreover, the microsomal CLint in [8] was 26 µL/min/mg.

Regarding `COc1ccccc1C(=O)NC(=O)Nc1ccc(-c2ccccc2)c(C(F)(F)F)c1`, in data set [1], the Efficacy is 110%. The solubility was 23 µg/mL (≈ 55.5 µM) in data set [2], under 1 µg/mL in data set [4] and under 1 µg/mL in data set [6]. Further, the EC50 in data set [3] came to 0.068 µM. Besides, the Activity in the data set with Rattus norvegicus is given as -20%. Also, in data set [5], the Papp is under 1 ×10⁻⁶ cm/s. In data set [10], this molecule returned a concentration at 24 h of 4.9 ng/mL. In data set [8], the microsomal CLint was found to be 15 µL/min/mg.

The term solubility denotes the dissolved amount per volume that the medium holds. The low end stands for little dissolved substance, the high end for much dissolved substance. Broadly, the EC50 is the concentration needed to bring the measured effect to its halfway point. In general, Papp refers to the rate of passage across a membrane or cell layer, normalised by area and donor concentration. In general, efflux ratio refers to the permeability from basolateral to apical divided by that in the opposite direction, in the common usage.
